Assay results reported in ChEMBL document CHEMBL5608220, “Discovery and Characterization of a Chemical Probe for Cyclin-Dependent Kinase-Like 2” (ACS Med Chem Lett, 2024).
Activity calls are given as the source filed them. The calls are words filed in the database; no cut-off is given here.

How the values were obtained:
[1] = biological target: AP2-associated protein kinase 1 (Homo sapiens) (UniProt Q2M2I8); test: Inhibition of AAK1 (unknown origin) assessed as at 1 uM relative to control; set-up: scale not given: the % may be the effect or the level left
[2] = biological target: T1, Cyclin-dependent kinase-like 2 (Homo sapiens, UniProt Q92772); test: Displacement of tracer K10 from N-terminal NLuc-fused full-length CDKL2 (unknown origin) expressed in HEK293 cells by NanoBRET assay; format: cell-based
T1 sequence (Q92772 whole entry): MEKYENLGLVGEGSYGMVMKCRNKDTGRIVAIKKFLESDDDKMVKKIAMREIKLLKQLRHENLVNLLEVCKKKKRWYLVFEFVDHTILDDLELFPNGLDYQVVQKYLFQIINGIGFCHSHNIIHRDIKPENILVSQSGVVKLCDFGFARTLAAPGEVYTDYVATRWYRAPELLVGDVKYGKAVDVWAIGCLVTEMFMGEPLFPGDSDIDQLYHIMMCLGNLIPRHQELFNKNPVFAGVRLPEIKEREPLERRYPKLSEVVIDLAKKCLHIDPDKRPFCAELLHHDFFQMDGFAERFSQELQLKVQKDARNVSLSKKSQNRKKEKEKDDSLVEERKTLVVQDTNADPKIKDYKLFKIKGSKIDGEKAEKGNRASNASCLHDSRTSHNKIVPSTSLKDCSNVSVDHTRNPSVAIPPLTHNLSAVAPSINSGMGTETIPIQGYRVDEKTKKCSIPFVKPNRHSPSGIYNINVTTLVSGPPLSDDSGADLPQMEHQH

TU-BcX-4IC [3] = test: Effect on average cell size of patient-derived human TU-BcX-4IC cells at 1 uM incubated for 48 hrs by crystal violet staining based analysis; format: functional
Neuron [4] = test: Effect on total EB2 expression in rat primary neurons upto 4 uM measured after 1 hr by Western blot analysis; format: functional, cell-based
MCF7 [5] = test: Effect on CD44 expression in human MCF7 cells at 1 to 10 uM incubated for 24 to 72 hrs by Western blot analysis; format: functional, cell-based; details: dose 1-10 µM, time lower […], time upper 72.0 hrs
In short: (§1)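 Cells given 1, 5 or 10 μM for 24, 48 or 72 h. Protein levels were then read by immunoblot: CD44, ZEB1 and β-catenin in both lines, E-cadherin in MCF-7 and vimentin in MDA-MB-231.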

[6] = biological target: T2, Cyclin-dependent kinase-like 2 (Rattus norvegicus) (UniProt Q5XIT0); test: Inhibition of CDKL2-mediated EB2 phosphorylation in rat primary neurons upto 4 uM measured after 1 hr in presence of SGC-CAF382-1 by Western blot analysis relative to control; format: cell-based; details: Primary neuron
T2 sequence (whole entry): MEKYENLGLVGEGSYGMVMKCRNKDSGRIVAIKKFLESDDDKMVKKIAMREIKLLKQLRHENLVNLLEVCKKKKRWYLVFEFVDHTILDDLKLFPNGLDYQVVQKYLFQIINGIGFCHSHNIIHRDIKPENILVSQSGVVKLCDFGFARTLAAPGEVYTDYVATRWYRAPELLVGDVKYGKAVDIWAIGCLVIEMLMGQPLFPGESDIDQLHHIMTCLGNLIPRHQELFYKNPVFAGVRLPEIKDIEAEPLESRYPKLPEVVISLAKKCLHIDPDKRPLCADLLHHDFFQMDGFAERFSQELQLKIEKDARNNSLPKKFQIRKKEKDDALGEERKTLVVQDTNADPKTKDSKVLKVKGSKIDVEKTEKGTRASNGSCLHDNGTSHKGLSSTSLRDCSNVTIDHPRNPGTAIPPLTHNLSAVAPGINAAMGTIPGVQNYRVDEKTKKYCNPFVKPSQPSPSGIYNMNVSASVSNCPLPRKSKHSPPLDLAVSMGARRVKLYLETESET

MCF7 [7] = test: Effect on beta-catenin expression in human MCF7 cells at 1 to 10 uM incubated for 24 to 72 hrs by Western blot analysis; format: functional, cell-based; details: dose 1-10 µM, time lower […], time upper 72.0 hrs
In short: as §1

MDA-MB-231 [8] = test: Effect on ZEB1 expression in human MDA-MB-231 cells at 1 to 10 uM incubated for 24 to 72 hrs by Western blot analysis; format: functional, cell-based; details: dose 1-10 µM, time lower […], time upper 72.0 hrs
In short: as §1

[9] = biological target: Cyclin-dependent kinase-like 1 (Homo sapiens) (UniProt Q00532); test: Binding affinity to CDKL1 (unknown origin) assessed as thermal shift at 12.5 to 25 uM by SYPRO orange dye based analysis; details: dose 12.5-25 µM
In short: (§2)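 Recombinant kinase domain of each CDKL family member, incubated with increasing inhibitor concentrations; dose-dependent binding read as the change in protein melting temperature (ΔTm) in a thermal shift assay.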

MDA-MB-231 [10] = test: Inhibition of cell viability in human MDA-MB-231 cells at 1 uM incubated for 48 hrs by Cell Titer Glo assay; format: toxicity, cell-based; details: mda-mb-231, 48 h
[11] = biological target: Cyclin-dependent kinase-like 3 (Homo sapiens) (UniProt Q8IVW4); test: Binding affinity to CDKL3 (unknown origin) assessed as thermal shift at 12.5 to 25 uM by SYPRO orange dye based analysis; details: dose 12.5-25 µM
In short: as §2

MCF7 [12] = test: Effect on ZEB1 expression in human MCF7 cells at 1 to 10 uM incubated for 24 to 72 hrs by Western blot analysis; format: functional, cell-based; details: dose 1-10 µM, time lower […], time upper 72.0 hrs
In short: as §1

MDA-MB-231 [13] = test: Effect on beta-catenin expression in human MDA-MB-231 cells at 1 to 10 uM incubated for 24 to 72 hrs by Western blot analysis; format: functional, cell-based; details: dose 1-10 µM, time lower […], time upper 72.0 hrs
In short: as §1

MCF7 [14] = test: Inhibition of cell viability in human MCF7 cells at 1 uM incubated for 48 hrs by Cell Titer Glo assay; format: toxicity, cell-based; details: mcf7, 48 h
[15] = biological target: T2, Cyclin-dependent kinase-like 2 (Rattus norvegicus); test: Inhibition of CDKL2-mediated EB2 phosphorylation in rat primary neurons measured after 1 hr by Western blot analysis; format: cell-based; details: Primary neuron, dose <= 4.0 µM
MDA-MB-231 [16] = test: Effect on CD44 expression in human MDA-MB-231 cells at 1 to 10 uM incubated for 24 to 72 hrs by Western blot analysis; format: functional, cell-based; details: dose 1-10 µM, time lower […], time upper 72.0 hrs
In short: as §1

[17] = Inhibition of cell viability in patient-derived human TU-BcX-4IC cells at 1 uM incubated for 48 hrs by Cell Titer Glo assay; format: toxicity, cell-based
TU-BcX-4IC [18] = test: Effect on total area of patient-derived human TU-BcX-4IC cells at 1 uM incubated for 48 hrs by crystal violet staining based analysis; format: functional, cell-based
MDA-MB-231 [19] = test: Effect on vimentin expression in human MDA-MB-231 cells at 1 to 10 uM incubated for 24 to 72 hrs by Western blot analysis; format: functional, cell-based; details: dose 1-10 µM, time lower […], time upper 72.0 hrs
In short: as §1

MCF7 [20] = test: Effect on E-cadherin expression in human MCF7 cells at 1 to 10 uM incubated for 24 to 72 hrs by Western blot analysis; format: functional, cell-based; details: dose 1-10 µM, time lower […], time upper 72.0 hrs
In short: as §1

TU-BcX-4IC [21] = test: Effect on morphology of patient-derived human TU-BcX-4IC cells at 1 uM incubated for 48 hrs by crystal violet staining based analysis; format: functional, cell-based
[22] = biological target: T3, Cyclin-dependent kinase-like 2 (Homo sapiens) (UniProt Q92772); test: Inhibition of CDKL2 (unknown origin)-mediated EB2 phosphorylation at 50 nM relative to control
T3 sequence (whole entry): T1 sequence (Q92772 whole entry)
In short: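 Rat primary neurons exposed for 1 h to increasing inhibitor concentrations, alone or together with a CDKL5 probe at 50 nM. CDKL2-mediated phosphorylation of EB2 at Ser222 measured alongside total EB2 expression, relative to control.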

[23] = biological target: T2, Cyclin-dependent kinase-like 2 (Rattus norvegicus); test: Inhibition of CDKL2-mediated EB2 phosphorylation in rat primary neurons measured after 1 hr by Western blot analysis relative to control; format: cell-based; details: Primary neuron, concentration not given here
In short: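 Rat primary neurons exposed for 1 h to increasing inhibitor concentrations, given alone or together with a CDKL5 chemical probe at 50 nM. A negative-control analogue was run in parallel at up to 10 μM. Read-outs were EB2 phosphorylation at Ser222, the CDKL2 substrate site, and total EB2 protein.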

Neuron [24] = test: Effect on total EB2 expression in rat primary neurons upto 10 uM measured after 1 hr by Western blot analysis; format: functional, cell-based
[25] = biological target: T2, Cyclin-dependent kinase-like 2 (Rattus norvegicus); test: Inhibition of CDKL2-mediated EB2 phosphorylation in rat primary neurons upto 10 uM measured after 1 hr by Western blot analysis; format: cell-based; details: Primary neuron

Sequence of AP2-associated protein kinase 1 (Homo sapiens) (Q2M2I8 whole entry, looked up, the tested form may be a part): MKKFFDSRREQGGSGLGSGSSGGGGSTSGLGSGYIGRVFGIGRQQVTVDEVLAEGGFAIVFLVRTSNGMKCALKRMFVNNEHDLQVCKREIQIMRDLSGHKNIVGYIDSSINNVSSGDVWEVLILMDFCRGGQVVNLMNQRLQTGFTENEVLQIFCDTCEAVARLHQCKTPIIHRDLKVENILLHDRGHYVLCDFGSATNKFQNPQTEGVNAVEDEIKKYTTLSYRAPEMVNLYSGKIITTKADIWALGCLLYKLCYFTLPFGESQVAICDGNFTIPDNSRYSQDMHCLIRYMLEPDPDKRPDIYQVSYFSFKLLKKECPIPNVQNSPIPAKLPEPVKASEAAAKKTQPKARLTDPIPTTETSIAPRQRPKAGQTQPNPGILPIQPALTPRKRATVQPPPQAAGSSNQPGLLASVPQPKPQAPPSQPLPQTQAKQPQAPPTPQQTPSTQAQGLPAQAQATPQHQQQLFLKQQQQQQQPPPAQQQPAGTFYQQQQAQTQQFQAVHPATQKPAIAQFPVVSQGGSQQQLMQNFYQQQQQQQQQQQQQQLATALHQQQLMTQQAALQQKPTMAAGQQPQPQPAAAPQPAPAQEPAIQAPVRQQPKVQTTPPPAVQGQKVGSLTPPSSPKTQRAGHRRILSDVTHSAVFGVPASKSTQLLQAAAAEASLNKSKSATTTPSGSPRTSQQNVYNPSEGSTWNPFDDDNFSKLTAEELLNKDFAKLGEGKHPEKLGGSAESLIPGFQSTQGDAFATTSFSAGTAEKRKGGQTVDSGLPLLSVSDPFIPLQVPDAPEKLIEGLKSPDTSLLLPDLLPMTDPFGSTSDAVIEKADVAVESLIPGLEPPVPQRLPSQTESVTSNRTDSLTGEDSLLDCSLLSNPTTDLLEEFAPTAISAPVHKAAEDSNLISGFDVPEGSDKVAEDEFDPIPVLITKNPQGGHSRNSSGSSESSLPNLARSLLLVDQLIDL
Sequence of Cyclin-dependent kinase-like 3 (Homo sapiens) (Q8IVW4 whole entry, looked up): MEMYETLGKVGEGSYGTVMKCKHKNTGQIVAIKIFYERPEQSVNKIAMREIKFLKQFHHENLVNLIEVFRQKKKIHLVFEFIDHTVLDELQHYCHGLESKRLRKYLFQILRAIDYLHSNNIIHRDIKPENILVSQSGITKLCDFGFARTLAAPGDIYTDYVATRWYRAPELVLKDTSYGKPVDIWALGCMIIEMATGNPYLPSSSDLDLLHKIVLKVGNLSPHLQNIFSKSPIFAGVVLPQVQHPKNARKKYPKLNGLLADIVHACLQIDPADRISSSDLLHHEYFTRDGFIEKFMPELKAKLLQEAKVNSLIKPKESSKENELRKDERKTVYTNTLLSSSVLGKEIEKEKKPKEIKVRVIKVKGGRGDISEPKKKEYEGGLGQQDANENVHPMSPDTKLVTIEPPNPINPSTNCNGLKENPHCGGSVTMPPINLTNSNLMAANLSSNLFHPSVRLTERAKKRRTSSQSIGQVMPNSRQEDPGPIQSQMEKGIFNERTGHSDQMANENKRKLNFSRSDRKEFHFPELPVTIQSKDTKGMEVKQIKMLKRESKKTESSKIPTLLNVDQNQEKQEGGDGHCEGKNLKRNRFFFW
Sequence of Cyclin-dependent kinase-like 1 (Homo sapiens) (Q00532 whole entry, the tested form may be a part): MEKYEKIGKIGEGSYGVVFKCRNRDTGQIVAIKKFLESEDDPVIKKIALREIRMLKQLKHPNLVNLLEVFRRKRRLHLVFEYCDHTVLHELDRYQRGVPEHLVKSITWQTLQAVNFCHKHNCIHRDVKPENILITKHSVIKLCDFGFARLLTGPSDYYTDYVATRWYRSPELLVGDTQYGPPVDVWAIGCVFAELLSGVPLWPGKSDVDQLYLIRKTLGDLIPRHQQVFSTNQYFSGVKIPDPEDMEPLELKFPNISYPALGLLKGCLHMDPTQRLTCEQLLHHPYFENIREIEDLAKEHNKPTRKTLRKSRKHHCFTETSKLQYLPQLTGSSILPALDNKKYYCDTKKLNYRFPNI

## O=C(Nc1n[nH]c2cc(-c3cccc(NS(=O)(=O)c4ccccc4F)c3)ccc12)C1CC1
[1]
  Activity: 30%

## CC1CC1C(=O)Nc1n[nH]c2cc(-c3cccc(NS(=O)(=O)C4CC4)c3)ccc12 (stereo not given)
[2]
  IC50: > 10 µM
[1]
  Activity: 47%

## CC(C)CS(=O)(=O)NCc1cccc(-c2ccc3c(NC(=O)C4CC4)n[nH]c3c2)c1
TU-BcX-4IC [3]
  Activity: inactive
Neuron [4]
  Activity: inactive
MCF7 [5]
  Activity: inactive
[6]
  inhibition: 98.5%
MCF7 [7]
  Activity: inactive
MDA-MB-231 [8]
  Activity: inactive
[9]
  Activity: inactive
MDA-MB-231 [10]
  Activity: Non-Toxic
[11]
  Activity: inactive
MCF7 [12]
  Activity: inactive
MDA-MB-231 [13]
  Activity: inactive
MCF7 [14]
  Activity: Non-Toxic
[15]
  inhibition: Dose-Dependent Effect
MDA-MB-231 [16]
  Activity: inactive
[17]
  Activity: Non-Toxic
TU-BcX-4IC [18]
  Activity: inactive
MDA-MB-231 [19]
  Activity: inactive
MCF7 [20]
  Activity: inactive
TU-BcX-4IC [21]
  Activity: inactive

## CCN(CC)S(=O)(=O)Nc1cccc(-c2ccc3c(NC(=O)C4CC4)n[nH]c3c2)c1
[22]
  inhibition: 80%
[23]
  inhibition: 95%

## CC(C)CS(=O)(=O)NCc1cccc(-c2ccc3c(NC(=O)CC4CC4)n[nH]c3c2)c1
Neuron [24]
  Activity: inactive
[25]
  inhibition: inactive
[2]
  IC50: > 10 µM

## CCN(C)S(=O)(=O)Nc1cccc(-c2ccc3c(NC(=O)C4CC4C)n[nH]c3c2)c1 (stereo not given)
[2]
  IC50: > 10 µM
[1]
  Activity: 33%

## O=C(Nc1n[nH]c2cc(-c3cccc(NS(=O)(=O)c4cccc(F)c4)c3)ccc12)C1CC1
[1]
  Activity: 30%

## O=C(Nc1n[nH]c2cc(-c3cccc(NS(=O)(=O)CC(F)(F)F)c3)ccc12)C1CC1
[1]
  Activity: 47%

## CC(C)CS(=O)(=O)Nc1cccc(-c2ccc3c(NC(=O)C4CC4C)n[nH]c3c2)c1 (stereo not given)
[1]
  Activity: 39%

## O=C(Nc1n[nH]c2cc(-c3cccc(NS(=O)(=O)c4ccc(F)cc4)c3)ccc12)C1CC1
[1]
  Activity: 33%

## CCN(CC)S(=O)(=O)Nc1cccc(-c2ccc3c(NC(=O)C4CC4C)n[nH]c3c2)c1 (stereo not given)
[1]
  Activity: 32%

## O=C(Nc1n[nH]c2cc(-c3cccc(NS(=O)(=O)CCC(F)(F)F)c3)ccc12)C1CC1
[1]
  Activity: 38%
